Test results from ChEMBL document CHEMBL5356993, “Novel pyrazolo[3,4-d]pyrimidine derivatives: design, synthesis, anticancer evaluation, VEGFR-2 inhibition, and antiangiogenic activity” (RSC Med Chem, 2023).

Assays:
Format in all cases: functional
Conditions in all cases: read-out: GI
HOP-62 = assay: Antiproliferative activity against human HOP-62 cells assessed as cell growth inhibition at 10 uM incubated for 48 hrs by SRB assay relative to control
ACHN = assay: Antiproliferative activity against human ACHN cells assessed as cell growth inhibition at 10 uM incubated for 48 hrs by SRB assay relative to control
OVCAR-5 = assay: Antiproliferative activity against human OVCAR-5 cells assessed as cell growth inhibition at 10 uM incubated for 48 hrs by SRB assay relative to control
Summary of the method: (§1)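 Cells plated in 96-well plates at […] cells/well and preincubated 24 h at 37 °C, 5% CO2. Time-zero plates were TCA-fixed. Compound was diluted in medium with 50 µg/mL gentamicin and cells exposed for 48 h. Adherent cells fixed with 10% final TCA; suspension cells with 16% final TCA. Plates stained with 0.4% SRB in 1% acetic acid, dye solubilized in 10 mM Trizma, absorbance read at 515 nm. Percent growth calculated against time-zero and control.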

SF-539 = assay: Antiproliferative activity against human SF-539 cells assessed as cell growth inhibition at 10 uM incubated for 48 hrs by SRB assay relative to control; summary of the method: as §1
IGROV-1 = assay: Antiproliferative activity against human IGROV-1 cells assessed as cell growth inhibition at 10 uM incubated for 48 hrs by SRB assay relative to control
RXF 393 = assay: Antiproliferative activity against human RXF 393 cells assessed as cell growth inhibition at 10 uM incubated for 48 hrs by SRB assay relative to control; summary of the method: as §1
SN12C = assay: Antiproliferative activity against human SN12C cells assessed as cell growth inhibition at 10 uM incubated for 48 hrs by SRB assay relative to control
T47D = assay: Antiproliferative activity against human T47D cells assessed as cell growth inhibition at 10 uM incubated for 48 hrs by SRB assay relative to control
Summary of the method: (§2)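 Cells pre-incubated 24 h at 37°C, 5% CO2, then exposed to compound (DMSO stock diluted in medium with 50 µg/mL gentamicin) for 48 h. Adherent cells fixed with cold TCA (final 10%, 60 min, 4°C); suspension cells fixed with 16% TCA final. Stained with 0.4% SRB in 1% acetic acid for 10 min, dye solubilized in 10 mM Trizma base, absorbance read at 515 nm. Growth calculated against time-zero and untreated control plates.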

HT-29 = assay: Antiproliferative activity against human HT-29 cells assessed as cell growth inhibition at 10 uM incubated for 48 hrs by SRB assay relative to control; summary of the method: as §1
OVCAR-3 = assay: Antiproliferative activity against human OVCAR-3 cells assessed as cell growth inhibition at 10 uM incubated for 48 hrs by SRB assay relative to control; summary of the method: as §1
A498 = assay: Antiproliferative activity against human A498 cells assessed as cell growth inhibition at 10 uM incubated for 48 hrs by SRB assay relative to control; summary of the method: as §1
MDA-MB-435 = assay: Antiproliferative activity against human MDA-MB-435 cells assessed as cell growth inhibition at 10 uM incubated for 48 hrs by SRB assay relative to control
MCF7 = assay: Antiproliferative activity against human MCF7 cells assessed as cell growth inhibition at 10 uM incubated for 48 hrs by SRB assay relative to control
UACC-62 = assay: Antiproliferative activity against human UACC-62 cells assessed as cell growth inhibition at 10 uM incubated for 48 hrs by SRB assay relative to control; summary of the method: as §2
BT-549 = assay: Antiproliferative activity against human BT-549 cells assessed as cell growth inhibition at 10 uM incubated for 48 hrs by SRB assay relative to control
MDA-MB-468 = assay: Antiproliferative activity against human MDA-MB-468 cells assessed as cell growth inhibition at 10 uM incubated for 48 hrs by SRB assay relative to control
LOX IMVI = assay: Antiproliferative activity against human LOX IMVI cells assessed as cell growth inhibition at 10 uM incubated for 48 hrs by SRB assay relative to control
HCT-15 = assay: Antiproliferative activity against human HCT-15 cells assessed as cell growth inhibition at 10 uM incubated for 48 hrs by SRB assay relative to control
M14 = assay: Antiproliferative activity against human M14 cells assessed as cell growth inhibition at 10 uM incubated for 48 hrs by SRB assay relative to control; summary of the method: as §1
HCC 2998 = assay: Antiproliferative activity against human HCC 2998 cells assessed as cell growth inhibition at 10 uM incubated for 48 hrs by SRB assay relative to control
SNB-75 = assay: Antiproliferative activity against human SNB-75 cells assessed as cell growth inhibition at 10 uM incubated for 48 hrs by SRB assay relative to control; summary of the method: as §2
OVCAR-4 = assay: Antiproliferative activity against human OVCAR-4 cells assessed as cell growth inhibition at 10 uM incubated for 48 hrs by SRB assay relative to control
A549 = assay: Antiproliferative activity against human A549 cells assessed as cell growth inhibition at 10 uM incubated for 48 hrs by SRB assay relative to control
NCI/ADR-RES = assay: Antiproliferative activity against human NCI-ADR-RES cells assessed as cell growth inhibition at 10 uM incubated for 48 hrs by SRB assay relative to control
HOP-92 = assay: Antiproliferative activity against human HOP-92 cells assessed as cell growth inhibition at 10 uM incubated for 48 hrs by SRB assay relative to control; summary of the method: as §1

| SMILES | inhibition of growth at 10 µM (HOP-62) | inhibition of growth at 10 µM (ACHN) | inhibition of growth at 10 µM (OVCAR-5) | inhibition of growth at 10 µM (SF-539) | inhibition of growth at 10 µM (IGROV-1) | inhibition of growth at 10 µM (RXF 393) | inhibition of growth at 10 µM (SN12C) | inhibition of growth at 10 µM (T47D) | inhibition of growth at 10 µM (HT-29) | inhibition of growth at 10 µM (OVCAR-3) | inhibition of growth at 10 µM (A498) | inhibition of growth at 10 µM (MDA-MB-435) | inhibition of growth at 10 µM (MCF7) | inhibition of growth at 10 µM (UACC-62) | inhibition of growth at 10 µM (BT-549) | inhibition of growth at 10 µM (MDA-MB-468) | inhibition of growth at 10 µM (LOX IMVI) | inhibition of growth at 10 µM (HCT-15) | inhibition of growth at 10 µM (M14) | inhibition of growth at 10 µM (HCC 2998) | also measured |
| --- | --- | --- | --- | --- | --- | --- | --- | --- | --- | --- | --- | --- | --- | --- | --- | --- | --- | --- | --- | --- | --- |
| Cc1nc2c(cnn2-c2ccccc2)c(=O)n1-c1ccc(N)cc1 | 16.2% | 27.1% | < 15% | 19.4% | 15% | < 15% | 21.1% | 64.9% | < 15% | < 15% | 16.8% | 22.9% | 37.6% | 34.5% | 31.2% | 62.4% | 18.5% | < 15% | < 15% | < 15% | inhibition of growth at 10 µM (SNB-75): 28.1%; inhibition of growth at 10 µM (OVCAR-4): 48.7%; inhibition of growth at 10 µM (A549): < 15%; inhibition of growth at 10 µM (NCI/ADR-RES): < 15%; inhibition of growth at 10 µM (HOP-92): < 15% |
| COc1ccc(/C=C/C(=O)c2ccc(-n3c(C)nc4c(cnn4-c4ccccc4)c3=O)cc2)cc1 | 19.5% | 29% | < 15% | 22.4% | < 15% | 15.6% | 18.4% | 65.3% | 28.5% | 39% | < 15% | 88.8% | 91.7% | 50% | 55% | 88.7% | 56% | 46.5% | 46.9% | < 15% | inhibition of growth at 10 µM (SNB-75): < 15%; inhibition of growth at 10 µM (OVCAR-4): 34.3%; inhibition of growth at 10 µM (A549): < 15%; inhibition of growth at 10 µM (NCI/ADR-RES): 37.6%; inhibition of growth at 10 µM (HOP-92): < 15% |
| Cc1nc2c(cnn2-c2ccccc2)c(=O)n1-c1ccc(NC(=O)c2ccc([N+](=O)[O-])cc2)cc1 | < 15% | 39.6% | < 15% | 18.7% | 31.1% | 26.4% | 29% | 66.5% | 21.6% | < 15% | 19.6% | 33.6% | 56.7% | 39.6% | 48.8% | 68.6% | 34.1% | 28.6% | 24.6% | < 15% | inhibition of growth at 10 µM (SNB-75): 32.9%; inhibition of growth at 10 µM (OVCAR-4): 48.2%; inhibition of growth at 10 µM (A549): 33%; inhibition of growth at 10 µM (NCI/ADR-RES): 47.2%; inhibition of growth at 10 µM (HOP-92): < 15% |
| Cc1nc2c(cnn2-c2ccccc2)c(=O)n1-c1ccc(N2C(=O)C=CC2=O)cc1 | < 15% | < 15% | < 15% | < 15% | < 15% | < 15% | < 15% | < 15% | < 15% | < 15% | < 15% | < 15% | < 15% | < 15% | < 15% | 18.6% | < 15% | < 15% | < 15% | < 15% | inhibition of growth at 10 µM (SNB-75): < 15%; inhibition of growth at 10 µM (OVCAR-4): < 15%; inhibition of growth at 10 µM (A549): < 15%; inhibition of growth at 10 µM (NCI/ADR-RES): < 15%; inhibition of growth at 10 µM (HOP-92): < 15% |
